Activity calls are given as the source filed them.
How the values were obtained:
MDA-MB-468 [1] = assay: Inhibition of colony formation in human MDA-MB-468 cells at 1 uM incubated for 15 days by crystal violet staining based analysis; format: functional, cell-based; conditions: time 15.0 day
Procedure, shortened: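 5000 cells per 6 cm plate in triplicate with 1 μM PROTAC or DMSO, medium changed every 5 days; colonies stained with crystal violet after 14–15 days. Three independent experiments, mean ± SD, unpaired t-test against control.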

[2] = target: T1, von Hippel-Lindau disease tumor suppressor/Mitogen-activated protein kinase kinase kinase 9 (Homo sapiens) (UniProt P80192+P40337); assay: PROTAC activity at VHL/MLK1 in human MDA-MB-468 cells assessed as protein degradation at 1 uM incubated for 24 hrs by immunoblot analysis; format: cell-based
Procedure, shortened: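 Endogenous MLK1, MLK2 or MLK4 levels in MCF-7 and MDA-MB-468 cells. Cells were grown in high-glucose DMEM with 10% FBS, seeded at 100 000 cells/well and treated the next day for 24 h, with DMSO as control. Lysis was in RIPA with protease inhibitor, followed by 10% SDS-PAGE, nitrocellulose transfer and ECL immunoblot with GAPDH or β-actin as loading control.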

MDA-MB-468 [3] = assay: Effect on MLK3 mRNA level in human MDA-MB-468 cells at 1 uM measured after 24 hrs by RT-qPCR analysis; format: functional, cell-based
Procedure, shortened: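 Total RNA extracted from MCF-7 and MDA-MB-468 cells 24 h after PROTAC treatment, purity and concentration checked spectrophotometrically, reverse transcribed to cDNA and MLK3 transcript quantified by RT-qPCR.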

[4] = target: T2, von Hippel-Lindau disease tumor suppressor/Mitogen-activated protein kinase kinase kinase 11 (Homo sapiens, UniProt Q16584+P40337); assay: PROTAC activity at VHL/DOX-inducible MLK3 (unknown origin) overexpressed in carfilzomib-treated human HCC1806 cells assessed as protein degradation at 0.25 to 1 uM measured after 7 hrs by immunoblot analysis; format: cell-based; conditions: dose 0.25-1 µM
Procedure, shortened: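 HCC1806 cells with DOX-inducible MLK3 were induced with 1 μg/mL DOX for 24 h. They were pretreated with 1 μM carfilzomib (proteasome inhibitor) for 1 h, then with PROTAC at 0.25–1 μM for 7 h, with DMSO as control. MLK3 was assessed by ECL immunoblot.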
Target sequence in this assay (P40337 whole entry, looked up): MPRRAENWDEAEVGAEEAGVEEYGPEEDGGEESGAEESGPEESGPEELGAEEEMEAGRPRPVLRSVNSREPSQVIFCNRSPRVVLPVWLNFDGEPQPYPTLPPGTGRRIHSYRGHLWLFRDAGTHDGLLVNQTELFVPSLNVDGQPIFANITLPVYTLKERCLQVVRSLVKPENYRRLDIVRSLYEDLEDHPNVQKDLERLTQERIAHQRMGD
Target sequence in this assay (Q16584 whole entry, looked up): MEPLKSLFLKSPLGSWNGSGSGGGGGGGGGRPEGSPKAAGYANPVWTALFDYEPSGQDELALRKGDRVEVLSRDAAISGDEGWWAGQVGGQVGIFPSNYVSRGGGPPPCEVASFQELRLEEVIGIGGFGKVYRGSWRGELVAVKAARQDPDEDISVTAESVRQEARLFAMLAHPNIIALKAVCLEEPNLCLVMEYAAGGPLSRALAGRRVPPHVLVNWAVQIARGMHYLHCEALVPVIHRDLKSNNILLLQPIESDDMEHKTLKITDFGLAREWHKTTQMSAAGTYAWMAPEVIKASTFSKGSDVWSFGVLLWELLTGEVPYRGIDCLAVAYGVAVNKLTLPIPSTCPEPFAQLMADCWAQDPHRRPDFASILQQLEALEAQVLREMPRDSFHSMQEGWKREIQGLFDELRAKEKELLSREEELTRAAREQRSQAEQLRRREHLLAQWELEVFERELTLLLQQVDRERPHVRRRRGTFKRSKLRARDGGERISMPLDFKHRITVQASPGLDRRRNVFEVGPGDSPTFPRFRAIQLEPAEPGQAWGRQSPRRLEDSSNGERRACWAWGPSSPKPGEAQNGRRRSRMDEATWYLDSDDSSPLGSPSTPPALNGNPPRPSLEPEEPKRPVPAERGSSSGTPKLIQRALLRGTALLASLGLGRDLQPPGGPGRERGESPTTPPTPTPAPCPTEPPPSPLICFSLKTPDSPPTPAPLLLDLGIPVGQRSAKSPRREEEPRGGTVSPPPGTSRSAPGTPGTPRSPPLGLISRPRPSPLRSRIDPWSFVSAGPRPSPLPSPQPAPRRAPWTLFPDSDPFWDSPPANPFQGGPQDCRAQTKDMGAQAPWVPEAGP

MDA-MB-468 [5] = assay: Effect on ERK pathway in human MDA-MB-468 cells at 1 uM measured after 24 hrs by immunoblot analysis; format: functional, cell-based
[6] = target: T2, von Hippel-Lindau disease tumor suppressor/Mitogen-activated protein kinase kinase kinase 11; assay: PROTAC activity at VHL/MLK3 in human MCF7 cells assessed as protein degradation at 1 uM measured after 24 hrs by immunoblot analysis
Target sequence in this assay (P40337 whole entry, looked up): as the sequence (P40337 whole entry, looked up) above
Target sequence in this assay (Q16584 whole entry, looked up): as the sequence (Q16584 whole entry, looked up) above

[7] = target: T2, von Hippel-Lindau disease tumor suppressor/Mitogen-activated protein kinase kinase kinase 11; assay: PROTAC activity at VHL/MLK3 in human MDA-MB-468 cells assessed as protein degradation at 1 uM measured after 24 hrs by immunoblot analysis
Target sequence in this assay (P40337 whole entry, looked up): as the sequence (P40337 whole entry, looked up) above
Target sequence in this assay (Q16584 whole entry, looked up): as the sequence (Q16584 whole entry, looked up) above

[8] = target: T2, von Hippel-Lindau disease tumor suppressor/Mitogen-activated protein kinase kinase kinase 11; assay: PROTAC activity at VHL/MLK3 in human MCF7 cells assessed as protein degradation measured after 24 hrs by Western blot analysis; format: cell-based
Procedure, shortened: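 Endogenous MLK3: cells seeded at 100 000/well, treated next day for 24 h with PROTAC at 0.1–5 μM, DMSO control; immunoblot with GAPDH or β-actin loading control. Remaining MLK3 percentage plotted against concentration to derive DC50 and Dmax.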
Target sequence in this assay (Q16584 whole entry): as the sequence (Q16584 whole entry, looked up) above
Target sequence in this assay (P40337 whole entry): as the sequence (P40337 whole entry, looked up) above

[9] = target: T2, von Hippel-Lindau disease tumor suppressor/Mitogen-activated protein kinase kinase kinase 11; assay: PROTAC activity at VHL/MLK3 in human MCF7 cells assessed as decrease in JNK pathway at 1 uM measured after 24 hrs by immunoblot analysis; format: cell-based
Target sequence in this assay (P40337 whole entry, looked up): as above
Target sequence in this assay (Q16584 whole entry, looked up): as the sequence (Q16584 whole entry, looked up) above

[10] = target: T2, von Hippel-Lindau disease tumor suppressor/Mitogen-activated protein kinase kinase kinase 11; assay: PROTAC activity at VHL/DOX-inducible MLK3 (unknown origin) overexpressed in human A-375 cells assessed as protein degradation at 0.1 uM incubated for 24 hrs by immunoblot analysis; format: cell-based
Procedure, shortened: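 A375 cells with DOX-inducible MLK3 were seeded at 100 000/well and induced with 1 μg/mL DOX for 24 h. Eight VHL-based PROTACs were then tested at 0.1–5 μM for 24 h, with DMSO as control. MLK3 was detected by ECL immunoblot of RIPA lysates, normalised to GAPDH or β-actin.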
Target sequence in this assay (P40337 whole entry, looked up): as the sequence (P40337 whole entry, looked up) above
Target sequence in this assay (Q16584 whole entry, looked up): as the sequence (Q16584 whole entry, looked up) above

MCF7 [11] = assay: Induction of apoptosis in human MCF7 cells at 1 uM measured after 48 hrs by Annexin V-FITC/PI staining based flow cytometry; format: functional, cell-based
Procedure, shortened: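 Cells seeded at 50 000/well, treated 48 h with 1 μM PROTAC or DMSO; cells plus supernatant stained with Alexa Fluor488 Annexin V for 30 min at room temperature in the dark, PI added 5 min before flow cytometry. At least three repeats.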

MDA-MB-468 [12] = assay: Inhibition of cell migration in human MDA-MB-468 cells at 1 uM incubated for 24 hrs by transwell assay; format: functional, cell-based
Procedure, shortened: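 Boyden inserts, 8 μm pores: 200 000 cells in serum-free DMEM with 1 μM PROTAC or DMSO, 20% FBS DMEM below as chemoattractant, 24 h at 37 °C, 5% CO2. Migrated cells fixed, crystal violet stained and counted by image analysis; at least three repeats.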

MCF7 [13] = assay: Effect on ERK pathway in human MCF7 cells at 1 uM measured after 24 hrs by immunoblot analysis; format: functional, cell-based
[14] = target: T2, von Hippel-Lindau disease tumor suppressor/Mitogen-activated protein kinase kinase kinase 11; assay: PROTAC activity at VHL/MLK3 in human MCF7 cells assessed as protein degradation measured after 4 to 48 hrs by Western blot analysis; format: cell-based; conditions: dose 1.0 µM, time 4-48 hrs
Procedure, shortened: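 MCF-7 and MDA-MB-468 cells were seeded at 100 000/well and treated with 1 μM PROTAC for 4–48 h, with DMSO as control. MLK3 was quantified by immunoblot as percent remaining, and t1/2 of degradation was derived from the time course.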
Target sequence in this assay (P40337 whole entry, looked up): as the sequence (P40337 whole entry, looked up) above
Target sequence in this assay (Q16584 whole entry, looked up): as the sequence (Q16584 whole entry, looked up) above

[15] = target: T1, von Hippel-Lindau disease tumor suppressor/Mitogen-activated protein kinase kinase kinase 9 (Homo sapiens); assay: PROTAC activity at VHL/DOX-inducible MLK1 (unknown origin) overexpressed in human A-375 cells assessed as protein degradation at 0.1 to 5 uM incubated for 24 hrs by immunoblot analysis; format: cell-based; conditions: dose 0.1-5 µM
Procedure, shortened: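 A375 cells carried lentiviral DOX-inducible MLK1, MLK2 or MLK4 and were grown in RPMI-1640 with 10% FBS. Cells were seeded at 100 000/well and induced with 1 μg/mL DOX. After 24 h they were treated at 0.1–5 μM for 24 h, with DMSO as control. Levels were read by ECL immunoblot of RIPA lysates, with GAPDH or β-actin loading control.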

T1 sequence (P40337 whole entry, looked up): as the sequence (P40337 whole entry, looked up) above
T1 sequence (P80192 whole entry, looked up): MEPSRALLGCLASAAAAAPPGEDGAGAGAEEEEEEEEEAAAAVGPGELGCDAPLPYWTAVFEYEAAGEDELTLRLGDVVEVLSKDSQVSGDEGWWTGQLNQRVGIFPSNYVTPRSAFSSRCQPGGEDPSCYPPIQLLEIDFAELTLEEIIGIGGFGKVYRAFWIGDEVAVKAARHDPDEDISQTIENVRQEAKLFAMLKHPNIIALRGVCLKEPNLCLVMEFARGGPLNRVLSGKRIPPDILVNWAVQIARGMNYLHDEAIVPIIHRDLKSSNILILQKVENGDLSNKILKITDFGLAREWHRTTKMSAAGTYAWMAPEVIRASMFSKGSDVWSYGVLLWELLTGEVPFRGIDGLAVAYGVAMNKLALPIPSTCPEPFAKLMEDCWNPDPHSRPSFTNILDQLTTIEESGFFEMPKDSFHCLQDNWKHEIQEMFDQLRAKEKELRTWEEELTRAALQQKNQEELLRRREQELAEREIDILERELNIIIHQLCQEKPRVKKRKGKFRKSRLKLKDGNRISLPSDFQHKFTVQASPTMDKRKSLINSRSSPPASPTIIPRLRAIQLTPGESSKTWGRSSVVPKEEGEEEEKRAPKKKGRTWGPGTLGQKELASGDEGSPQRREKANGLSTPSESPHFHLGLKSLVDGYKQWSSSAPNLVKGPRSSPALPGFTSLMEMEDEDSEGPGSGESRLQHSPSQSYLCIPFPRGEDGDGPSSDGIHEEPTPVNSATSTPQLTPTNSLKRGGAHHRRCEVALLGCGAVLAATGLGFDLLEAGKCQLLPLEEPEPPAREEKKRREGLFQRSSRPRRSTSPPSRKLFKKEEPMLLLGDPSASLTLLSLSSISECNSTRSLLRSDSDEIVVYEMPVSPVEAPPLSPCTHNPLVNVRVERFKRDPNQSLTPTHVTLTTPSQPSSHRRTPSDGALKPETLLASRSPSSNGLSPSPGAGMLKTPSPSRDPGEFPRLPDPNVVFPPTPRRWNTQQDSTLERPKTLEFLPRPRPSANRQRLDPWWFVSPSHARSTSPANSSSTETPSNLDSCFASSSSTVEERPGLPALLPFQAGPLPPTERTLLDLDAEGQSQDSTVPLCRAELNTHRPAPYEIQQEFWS

CCSCc1ccc2c(c1)c1c3c(c4c5cc(CSCC)ccc5n5c4c1n2[C@H]1C[C@](O)(C(=O)NCCOCCOCCOCC(=O)N[C@H](C(=O)N2C[C@H](O)C[C@H]2C(=O)N[C@@H](C)c2ccc(-c4scnc4C)cc2)C(C)(C)C)[C@]5(C)O1)CNC3=O
inactive: Activity [2] | Activity (MDA-MB-468 [3]) | Activity [4] | Activity (MDA-MB-468 [5]) | Activity (MCF7 [11]) | Activity (MCF7 [13]) | Activity [15]
active: inhibition (MDA-MB-468 [1]) | Activity [6] | Activity [7] | Activity [9] | Activity [10] | inhibition (MDA-MB-468 [12]) | Activity [14] Dose-Dependent Effect
50 nM: DC50 [8]

Reference: ChEMBL document CHEMBL5579886, “Selective Degradation of MLK3 by a Novel CEP1347-VHL-02 PROTAC Compound Limits the Oncogenic Potential of TNBC” (J Med Chem, 2024)
